Measured values from ChEMBL document CHEMBL1139091, “Synthesis and antimycobacterial evaluation of benzofurobenzopyran analogues” (2007).
Values after ≈ are worked out from the molar mass of the structure shown.

Legend:
[1] = system: Mycolicibacterium smegmatis; assay: Antimycobacterial activity against Mycobacterium smegmatis mc2155 after 48 hrs by microdilution resazurin assay; assay type: functional; details: str. MC2 155, 48 h
Summary of the method: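 Inoculum of M. smegmatis mc²155 grown in Dubos medium + 10% ADC; twofold serial dilutions in Dubos broth, 500 to 0.9 µg/mL. DMSO and isoniazid controls. 48 h at 37 °C, then 0.01% resazurin added, further 24 h. Growth is read as blue-to-pink change plus OD 530–630 nm.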

[2] = system: Mycobacterium tuberculosis; assay: Antimycobacterial activity against Mycobacterium tuberculosis H37Rv after 6 days by microdilution resazurin assay; assay type: functional; details: 144 h
Summary of the method: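 M. tuberculosis H37Rv inoculum grown in Dubos medium with 10% ADC. Twofold dilutions in Dubos broth, 500 to 0.9 µg/mL, with DMSO and isoniazid controls. Incubated 6 days at 37 °C, then 0.01% resazurin added for 24 h more. Read by colour change (blue to pink) and OD 530–630 nm. MIC95 (>95% growth inhibition) derived by curve fitting.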

SMILES | MIC95 [1] [µg/mL] | MIC95 [2] [µg/mL]
C#CC(C)(C)Oc1ccc(-c2ccccc2)cc1 | > 100 | > 100
O=C(c1ccc(O)cc1)c1ccc(O)cc1 | 62 (≈ 289 µM) | 125 (≈ 584 µM)
CC1(C)C=Cc2cc(Oc3ccccc3)ccc2O1 | 70 (≈ 277 µM) | > 500
C#CC(C)(C)Oc1ccc2oc3c(c2c1)CCCC3 | > 100 | > 100
CC1(C)C=Cc2cc(C(=O)c3ccc(O)cc3)ccc2O1 | 32 (≈ 114 µM) | 62 (≈ 221 µM)
CC1(C)C=Cc2cc(-c3ccccc3)ccc2O1 | > 500 | > 500
CC1(C)C=Cc2cc3oc4ccccc4c3cc2O1 | 20 (≈ 79.9 µM) | 35 (≈ 140 µM)
CC(=O)c1cc2oc3ccccc3c2c2c1OC(C(C)C)C2 (stereo unspecified) | > 500 | > 500
CC(=O)c1ccc2oc3ccc(O)cc3c2c1 | > 500 | 8 (≈ 35.4 µM)
CC(=O)c1ccc2oc3ccc(C(C)=O)cc3c2c1 | 5 (≈ 19.8 µM) | 10 (≈ 39.6 µM)
CC1(C)C=Cc2cc(C(O)c3ccccc3)ccc2O1 (stereo unspecified) | 20 (≈ 75.1 µM) | 20 (≈ 75.1 µM)
CC1(C)CCc2cc(Cc3ccccc3)ccc2O1 | > 500 | 30 (≈ 119 µM)
Oc1ccc2oc3ccc(O)cc3c2c1 | 15 (≈ 74.9 µM) | 15 (≈ 74.9 µM)
CC(=O)c1ccc2oc3ccc4c(c3c2c1)C=CC(C)(C)O4 | > 500 | > 500
CC1(C)C=Cc2cc(C(O)c3cccnc3)ccc2O1 (stereo unspecified) | 62 (≈ 232 µM) | 62 (≈ 232 µM)
CC1(C)C=Cc2c(ccc3oc4c(c23)CCCC4)O1 | > 500 | 120 (≈ 472 µM)

SMILES | MIC95 [1] [µg/mL] | MIC95 [2] [µg/mL]
C#CC(C)(C)Oc1ccc(Oc2ccccc2)cc1 | > 100 | > 100
C#CC(C)(C)Oc1cccc(-c2ccccc2)c1 | > 100 | > 100
CC1(C)C=Cc2c(ccc3oc4ccccc4c23)O1 | 10 (≈ 40 µM) | 10 (≈ 40 µM)
CC1(C)CCc2cc3oc4ccccc4c3cc2O1 | 40 (≈ 159 µM) | > 500
CC1(C)CCc2c(ccc3oc4ccccc4c23)O1 | 10 (≈ 39.6 µM) | 10 (≈ 39.6 µM)
Oc1ccc2oc3c(c2c1)CCCC3 | 31 (≈ 165 µM) | 500 (≈ 2660 µM)
CC1(C)CCc2c(c(Br)cc3oc4ccccc4c23)O1 | > 500 | > 500
CC(=O)c1cc2oc3ccccc3c2c2c1OC(C)(C)CC2 | > 500 | > 500
Oc1ccc2oc3ccccc3c2c1 | – | 25 (≈ 136 µM)
CC1(C)C=Cc2cc3oc4ccccc4c3c(Br)c2O1 | 120 (≈ 365 µM) | 30 (≈ 91.1 µM)
CC1(C)CCc2cc(C(=O)c3ccccc3)ccc2O1 | 50 (≈ 188 µM) | 30 (≈ 113 µM)
CC1(C)C=Cc2cc(C(=O)c3ccccc3)ccc2O1 | 20 (≈ 75.7 µM) | 40 (≈ 151 µM)
CC1(C)CCc2cc(C(=O)c3ccccc3)c(O)cc2O1 | 4 (≈ 14.2 µM) | 62 (≈ 220 µM)
C#CC(C)(C)Oc1ccc2oc3ccc(C(C)=O)cc3c2c1 | > 100 | > 100
NNC(=O)c1ccncc1 [ISONIAZID] | 12 (≈ 87.5 µM) | 0.1 (≈ 0.729 µM)
